Laboratory results: ChEMBL document CHEMBL6177935, “Design and synthesis of novel multi-target tetrabromophthalimides as CBS and Topo-II inhibitors and DNA intercalators” (RSC Med Chem, 2024)
≈ marks a conversion by molar mass, not a printed value. Calls of active or inactive are those of the source. No cut-off for these calls is given here.

Experiments:
MDA-MB-468 [1] = test: Induction of apoptosis in human MDA-MB-468 cells assessed as upregulation of p53 expression measured after 1 hr by ELISA relative to control; format: functional
Method in brief: (§1)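 Sandwich ELISA with wells precoated with capture antibody. Samples and standards (7-point curve) incubated 1 h at 37 °C, then biotin detection antibody 1 h at 37 °C, then avidin-HRP 30 min at 37 °C, with washes between steps. TMB added for 10-20 min at 37 °C in the dark, stopped with sulphuric acid and read at 450 nm. Duplicate readings averaged and zero standard subtracted.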

MDA-MB-468 [2] = test: Induction of apoptosis in human MDA-MB-468 cells assessed as upregulation of Bax expression measured after 1 hr by ELISA relative to control; format: functional; method in brief: as §1
HNO 97 cell line = test: Growth inhibition of human HNO 97 cells at 100 ug/ml measured after 48 hrs by SRB assay relative to control; format: functional; details: dose 100.0 µg/ml, pooled result: one value given for 15 cell lines, strains, targets or settings
Method in brief: (§2)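 SRB screen on fifteen human cancer lines. Cells seeded at 3×10^3 per well and left 24 h to attach. A single concentration of 100 µg/mL was tested in triplicate wells for 48 h, with 1% v/v DMSO as vehicle control. Cells fixed in 20% TCA, stained with 0.4% SRB and read at 570 nm. Survival fraction = OD treated/OD control.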

MDA-MB-468 [3] = test: Cell cycle analysis in human MDA-MB-468 cells assessed as accumulation of cells at G2-M phase at 3.1 uM measured after 48 hrs by propidium iodide staining based flow cytometry (reference value: 0.27%); format: functional
Method in brief: (§3)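 MDA-MB-468 cells, 2 x 10^5 per well in medium with 10% FBS, grown 24 h at 37 °C, 5% CO₂. Then exposed to 3.1 μM in 1% v/v DMSO for 48 h, washed in cold PBS and fixed in ice-cold 70% ethanol. Stained with PI for 15 min at 37 °C and read by flow cytometry.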

HCT-116 = test: Growth inhibition of human HCT-116 cells at 100 ug/ml measured after 48 hrs by SRB assay relative to control; format: functional; details: dose 100.0 µg/ml, pooled result: one value given for 15 cell lines, strains, targets or settings; method in brief: as §2
HeLa [4] = test: Growth inhibition of human HeLa cells measured after 48 hrs by SRB assay; format: functional, cell-based
Method in brief: (§4)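 SRB assay. Cells seeded at 3×10^3 per well and attached 24 h, then exposed for 48 h to 12.5, 25, 50 and 62.5 µg/mL in triplicate wells, with 1% v/v DMSO vehicle. Cells fixed in 20% TCA, stained with 0.4% SRB and read at 570 nm. Survival fraction = OD treated/OD control, and IC50 taken from a sigmoidal dose-response fit.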

MDA-MB-468 [5] = test: Cell cycle analysis in human MDA-MB-468 cells assessed as accumulation of cells at G0-G1 phase at 3.1 uM measured after 48 hrs by propidium iodide staining based flow cytometry (reference value: 84.43%); format: functional; method in brief: as §3
DNA topoisomerase 2-beta [6] = target: T1, DNA topoisomerase 2-beta (Homo sapiens, UniProt Q02880); test: Inhibition of human topoisomerase IIB-mediated DNA fragmentation
T1 sequence (Q02880 whole entry, the tested form may be a part): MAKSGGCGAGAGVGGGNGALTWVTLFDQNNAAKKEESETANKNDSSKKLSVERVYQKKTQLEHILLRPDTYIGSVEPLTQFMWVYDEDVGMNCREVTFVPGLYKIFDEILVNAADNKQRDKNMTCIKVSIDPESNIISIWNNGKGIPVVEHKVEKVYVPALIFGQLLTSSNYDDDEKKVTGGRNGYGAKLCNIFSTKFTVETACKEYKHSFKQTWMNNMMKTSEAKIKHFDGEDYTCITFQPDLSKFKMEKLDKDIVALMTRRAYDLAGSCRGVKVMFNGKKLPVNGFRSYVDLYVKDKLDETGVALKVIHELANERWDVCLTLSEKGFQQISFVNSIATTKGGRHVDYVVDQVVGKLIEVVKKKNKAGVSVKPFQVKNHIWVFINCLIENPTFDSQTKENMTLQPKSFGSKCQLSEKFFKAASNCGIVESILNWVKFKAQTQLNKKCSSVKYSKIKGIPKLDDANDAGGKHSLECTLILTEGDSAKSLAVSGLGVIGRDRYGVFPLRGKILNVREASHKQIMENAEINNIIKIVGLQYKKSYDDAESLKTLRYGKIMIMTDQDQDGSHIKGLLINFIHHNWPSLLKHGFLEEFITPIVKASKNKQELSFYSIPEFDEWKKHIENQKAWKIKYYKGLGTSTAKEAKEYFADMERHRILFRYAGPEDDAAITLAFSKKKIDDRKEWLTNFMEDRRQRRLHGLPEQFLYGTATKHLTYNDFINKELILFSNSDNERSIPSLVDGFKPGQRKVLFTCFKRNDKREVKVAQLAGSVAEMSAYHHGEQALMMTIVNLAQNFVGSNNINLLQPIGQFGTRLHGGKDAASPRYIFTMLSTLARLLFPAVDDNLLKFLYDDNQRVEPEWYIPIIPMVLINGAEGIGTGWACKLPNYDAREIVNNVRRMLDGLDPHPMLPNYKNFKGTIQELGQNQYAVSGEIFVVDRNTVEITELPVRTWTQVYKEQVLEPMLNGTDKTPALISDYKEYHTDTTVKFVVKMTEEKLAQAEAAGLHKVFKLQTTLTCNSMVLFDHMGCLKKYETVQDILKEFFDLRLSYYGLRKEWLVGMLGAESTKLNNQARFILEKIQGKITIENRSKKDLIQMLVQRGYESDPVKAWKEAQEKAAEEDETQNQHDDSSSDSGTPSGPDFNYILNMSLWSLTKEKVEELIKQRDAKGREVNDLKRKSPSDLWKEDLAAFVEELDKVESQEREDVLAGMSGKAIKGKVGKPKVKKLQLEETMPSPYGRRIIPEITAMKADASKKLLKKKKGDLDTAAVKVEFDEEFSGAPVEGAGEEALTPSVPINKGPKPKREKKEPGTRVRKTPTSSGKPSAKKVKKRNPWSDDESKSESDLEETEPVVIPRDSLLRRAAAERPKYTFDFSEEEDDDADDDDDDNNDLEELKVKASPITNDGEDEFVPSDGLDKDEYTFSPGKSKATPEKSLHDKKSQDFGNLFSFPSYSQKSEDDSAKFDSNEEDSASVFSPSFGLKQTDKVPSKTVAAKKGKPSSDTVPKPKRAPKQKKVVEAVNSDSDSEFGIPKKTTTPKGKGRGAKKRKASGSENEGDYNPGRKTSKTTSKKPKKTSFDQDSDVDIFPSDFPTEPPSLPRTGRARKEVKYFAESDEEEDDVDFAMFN

MDA-MB-468 [7] = test: Induction of apoptosis in human MDA-MB-468 cells assessed as upregulation of caspase-3 expression measured after 1 hr by ELISA relative to control; format: functional; method in brief: as §1
FaDu [8] = test: Growth inhibition of human FaDu cells measured after 48 hrs by SRB assay; format: functional, cell-based; method in brief: as §4
MDA-MB-468 [9] = test: Growth inhibition of human MDA-MB-468 cells at 100 ug/ml measured after 48 hrs by SRB assay relative to control; format: functional; details: dose 100.0 µg/ml, pooled result: one value given for 15 cell lines, strains, targets or settings; method in brief: as §2
Caco-2 = test: Growth inhibition of human Caco-2 cells at 100 ug/ml measured after 48 hrs by SRB assay relative to control; format: functional; details: dose 100.0 µg/ml, pooled result: one value given for 15 cell lines, strains, targets or settings; method in brief: as §2
MCF7 = test: Growth inhibition of human MCF7 cells at 100 ug/ml measured after 48 hrs by SRB assay relative to control; format: functional; details: dose 100.0 µg/ml, pooled result: one value given for 15 cell lines, strains, targets or settings; method in brief: as §2
DNA topoisomerase 2-beta [10] = target: T1, DNA topoisomerase 2-beta; test: Inhibition of human topoisomerase IIB by sandwich ELISA
A-375 = test: Growth inhibition of human A-375 cells at 100 ug/ml measured after 48 hrs by SRB assay relative to control; format: functional; details: dose 100.0 µg/ml, pooled result: one value given for 15 cell lines, strains, targets or settings; method in brief: as §2
MDA-MB-468 [11] = test: Cell cycle analysis in human MDA-MB-468 cells assessed as accumulation of cells at S phase at 3.1 uM measured after 48 hrs by propidium iodide staining based flow cytometry (reference value: 15.3%); format: functional; method in brief: as §3
HeLa [12] = test: Growth inhibition of human HeLa cells at 100 ug/ml measured after 48 hrs by SRB assay relative to control; format: functional; details: dose 100.0 µg/ml, pooled result: one value given for 15 cell lines, strains, targets or settings; method in brief: as §2
HN = test: Growth inhibition of human HN cells at 100 ug/ml measured after 48 hrs by SRB assay relative to control; format: functional; details: dose 100.0 µg/ml, pooled result: one value given for 15 cell lines, strains, targets or settings; method in brief: as §2
A-431 [13] = test: Growth inhibition of human A-431 cells measured after 48 hrs by SRB assay; format: functional, cell-based; method in brief: as §4
A-431 [14] = test: Growth inhibition of human A-431 cells at 100 ug/ml measured after 48 hrs by SRB assay relative to control; format: functional; details: dose 100.0 µg/ml, pooled result: one value given for 15 cell lines, strains, targets or settings; method in brief: as §2
Tubulin = test: Inhibition of [3H]-colchicine binding to biotinylated-tubulin (unknown origin) measured after 45 mins by scintillation counting analysis; format: protein-complex assay, Homo sapiens
Method in brief: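 Scintillation proximity assay run at 37 °C. Incubated 45 min at 37 °C, then the plate was read and percent inhibition calculated from raw counts.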

MDA-MB-468 [15] = test: Induction of apoptosis in human MDA-MB-468 cells assessed as down regulation of MMP2 expression measured after 1 hr by ELISA relative to control; format: functional; method in brief: as §1
MDA-MB-468 [16] = test: Growth inhibition of human MDA-MB-468 cells measured after 48 hrs by SRB assay; format: functional, cell-based; details: MDA-MB-468, 48 h; method in brief: as §4
HepG2 = test: Growth inhibition of human HepG2 cells at 100 ug/ml measured after 48 hrs by SRB assay relative to control; format: functional; details: dose 100.0 µg/ml, pooled result: one value given for 15 cell lines, strains, targets or settings; method in brief: as §2
MDA-MB-468 [17] = test: Induction of apoptosis in human MDA-MB-468 cells assessed as down regulation of BCL-2 expression measured after 1 hr by ELISA relative to control; format: functional; method in brief: as §1
NCI-H1299 = test: Growth inhibition of human NCI-H1299 cells at 100 ug/ml measured after 48 hrs by SRB assay relative to control; format: functional; details: dose 100.0 µg/ml, pooled result: one value given for 15 cell lines, strains, targets or settings; method in brief: as §2
MDA-MB-468 [18] = test: Induction of apoptosis in human MDA-MB-468 cells assessed as upregulation of caspase-9 expression measured after 1 hr by ELISA relative to control; format: functional; method in brief: as §1
MDA-MB-468 [19] = test: Induction of apoptosis in human MDA-MB-468 cells assessed as down regulation of MMP9 expression measured after 1 hr by ELISA relative to control; format: functional; method in brief: as §1
MDA-MB-468 [20] = test: Induction of apoptosis in human MDA-MB-468 cells assessed as upregulation of caspase-8 expression measured after 1 hr by ELISA relative to control; format: functional; method in brief: as §1
HEp-2 = test: Growth inhibition of human HEp-2 cells at 100 ug/ml measured after 48 hrs by SRB assay relative to control; format: functional; details: dose 100.0 µg/ml, pooled result: one value given for 15 cell lines, strains, targets or settings; method in brief: as §2
MDA-MB-468 [21] = test: Induction of apoptosis in human MDA-MB-468 cells assessed as upregulation of caspase-7 expression measured after 1 hr by ELISA relative to control; format: functional; method in brief: as §1
FaDu [22] = test: Growth inhibition of human FaDu cells at 100 ug/ml measured after 48 hrs by SRB assay relative to control; format: functional; details: dose 100.0 µg/ml, pooled result: one value given for 15 cell lines, strains, targets or settings; method in brief: as §2
A549 = test: Growth inhibition of human A549 cells at 100 ug/ml measured after 48 hrs by SRB assay relative to control; format: functional; details: dose 100.0 µg/ml, pooled result: one value given for 15 cell lines, strains, targets or settings; method in brief: as §2
PC-3 [23] = test: Growth inhibition of human PC-3 cells measured after 48 hrs by SRB assay; format: functional, cell-based; method in brief: as §4
PC-3 [24] = test: Growth inhibition of human PC-3 cells at 100 ug/ml measured after 48 hrs by SRB assay relative to control; format: functional; details: dose 100.0 µg/ml, pooled result: one value given for 15 cell lines, strains, targets or settings; method in brief: as §2

Cc1nnc(S)n(N2C(=O)c3c(Br)c(Br)c(Br)c(Br)c3C2=O)c1=O
fold change (FC) (MDA-MB-468 [1]): 3.61 | fold change (FC) (MDA-MB-468 [2]): 2.44 | growth inhibition (GI) (HNO 97 cell line): Active | Activity (MDA-MB-468 [3]): 2.29% | growth inhibition (GI) (HCT-116): Active | growth inhibition (GI) (HeLa [4]): Active | Activity (MDA-MB-468 [5]): 88.67% | inhibition (DNA topoisomerase 2-beta [6]): Active | fold change (FC) (MDA-MB-468 [7]): 3.42 | growth inhibition (GI) (FaDu [8]): Active | growth inhibition (GI) (MDA-MB-468 [9]): Active | growth inhibition (GI) (Caco-2): Active | growth inhibition (GI) (MCF7): Active | IC50 (DNA topoisomerase 2-beta [10]): 26.1 µM | growth inhibition (GI) (A-375): Active | Activity (MDA-MB-468 [11]): 9.04% | growth inhibition (GI) (HeLa [12]): Active | growth inhibition (GI) (HN): Active | growth inhibition (GI) (A-431 [13]): Active | growth inhibition (GI) (A-431 [14]): Active | IC50 (Tubulin): 3.18 µM | fold change (FC) (MDA-MB-468 [15]): 1.9 | IC50 (MDA-MB-468 [16]): 6.7 µg/mL (≈ 11.1 µM) | growth inhibition (GI) (HepG2): Active | fold change (FC) (MDA-MB-468 [17]): 1.81 | growth inhibition (GI) (NCI-H1299): Active | fold change (FC) (MDA-MB-468 [18]): 3.72 | fold change (FC) (MDA-MB-468 [19]): 2.29 | fold change (FC) (MDA-MB-468 [20]): 2.33 | growth inhibition (GI) (HEp-2): Active | fold change (FC) (MDA-MB-468 [21]): 2.44 | growth inhibition (GI) (FaDu [22]): Active | growth inhibition (GI) (A549): Active | growth inhibition (GI) (PC-3 [23]): Active | growth inhibition (GI) (PC-3 [24]): Active
